In ChEMBL document CHEMBL1140034, “Conformationally constrained analogues of diacylglycerol. 30. An investigation of diacylglycerol-lactones containing heteroaryl groups reveals compounds with high selectivity for Ras guanyl nucleotide-releasing proteins” (J Med Chem, 2008) one finds Ki, logP and Ratio Ki data, which are given here for 18 compounds.

SMILES strings stand for the structures. pKi: −log10 of the molar value.

As usually defined, the pKi is the Ki on a negative log10 scale, so that one unit is a factor of ten. For orientation: logP means a log measure of how a compound divides between an organic and an aqueous phase.

One data set deals with Protein kinase C alpha type (Homo sapiens, UniProt P17252). Nature of the data set: Displacement of [3H]PDBu from human recombinant PKCalpha expressed in Escherichia coli […] (DE3).
Conditions: not given
In short, it runs like this: (§1)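 Competition binding: displacement of bound [20-3H]phorbol 12,13-dibutyrate from recombinant PKC alpha or RasGRP3 measured in the presence of phosphatidylserine. IC50 obtained by fitting data points to the theoretical competition curve; Ki calculated from the corresponding IC50.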
Consider `CCCC(CCC)C(=O)OCC1(CO)C/C(=C\c2cccnc2)C(=O)O1` (centres undefined), for which the pKi was 7.12.

With `COc1ccc(C(=O)OCC2(CO)C/C(=C\c3cn(C)c4ccccc34)C(=O)O2)cc1` (centres undefined), the pKi was 6.67.

On to `CCCC(CCC)C(=O)OCC1(CO)C/C(=C\c2ccc3ccccc3n2)C(=O)O1` (centres undefined), for which the pKi is 7.28.

Consider `COc1ccc(C(=O)OCC2(CO)C/C(=C/c3ccccn3)C(=O)O2)cc1` (centres undefined), for which the pKi is 4.57.

For the compound `CN(C)c1ccc(C(=O)OCC2(CO)C/C(=C\c3ccc([N+](=O)[O-])cc3)C(=O)O2)cc1` (centres undefined), the pKi is 6.46.

In the case of `CCCC(CCC)C(=O)OCC1(CO)C/C(=C/c2ccccn2)C(=O)O1` (centres undefined), the pKi is 5.86.

On to `CCCC(CCC)C(=O)OCC1(CO)C/C(=C\c2ccncc2)C(=O)O1` (centres undefined), for which the pKi is 6.20.

As to `CN(C)c1ccc(C(=O)OCC2(CO)C/C(=C/c3ccncc3)C(=O)O2)cc1` (centres undefined), the pKi was 4.48.

In the case of `CN(C)c1ccc(C(=O)OCC2(CO)C/C(=C/c3ccc4ccccc4n3)C(=O)O2)cc1` (centres undefined), the pKi was 4.80.

As for `CN(C)c1ccc(C(=O)OCC2(CO)C/C(=C/c3cccnc3)C(=O)O2)cc1` (centres undefined), the negative-log Ki (pKi) was 4.47.

As for `CCCC(CCC)C(=O)OCC1(CO)C/C(=C\c2ccccn2)C(=O)O1` (centres undefined), the pKi was 7.06.

Turning to `COc1ccc(C(=O)OCC2(CO)C/C(=C\c3ccc([N+](=O)[O-])cc3)C(=O)O2)cc1` (centres undefined), the pKi was 6.87.

In the case of `COc1ccc(C(=O)OCC2(CO)C/C(=C/c3ccc4ccccc4n3)C(=O)O2)cc1` (centres undefined), the pKi was 5.53.

As to `CN(C)c1ccc(C(=O)OCC2(CO)C/C(=C\c3ccccn3)C(=O)O2)cc1` (centres undefined), the pKi is 5.99.

In the case of `CN(C)c1ccc(C(=O)OCC2(CO)C/C(=C\c3cn(C)c4ccccc34)C(=O)O2)cc1` (centres undefined), the pKi is 6.76.

Consider `CN(C)c1ccc(C(=O)OCC2(CO)C/C(=C\c3cccnc3)C(=O)O2)cc1` (centres undefined), for which the pKi is 6.10.

As to `CN(C)c1ccc(C(=O)OCC2(CO)C/C(=C\c3ccc4ccccc4n3)C(=O)O2)cc1` (centres undefined), the pKi was 6.82.

Regarding `CCCC(CCC)C(=O)OCC1(CO)C/C(=C/c2cnc3ccccc3c2)C(=O)O1` (centres undefined), the pKi is 6.75.

Test system in another data set: not listed separately
The data set is described as follows: Lipophilicity, SlogP of the compound. To be noted: octanol/water. The data set is classed as physicochemical.
In the case of `CCCC(CCC)C(=O)OCC1(CO)C/C(=C\c2cccnc2)C(=O)O1` (centres undefined), the logP stood at 2.9.

For the compound `COc1ccc(C(=O)OCC2(CO)C/C(=C\c3cn(C)c4ccccc34)C(=O)O2)cc1` (centres undefined), the logP was found to be 3.46.

`CCCC(CCC)C(=O)OCC1(CO)C/C(=C\c2ccc3ccccc3n2)C(=O)O1` (centres undefined) registered a logP of 4.06.

`COc1ccc(C(=O)OCC2(CO)C/C(=C/c3ccccn3)C(=O)O2)cc1` (centres undefined): the lipophilicity (logP) came out at 2.01.

For `CCCC(CCC)C(=O)OCC1(CO)C/C(=C/c2ccccn2)C(=O)O1` (centres undefined), the logP came out at 2.9.

In turn, `CCCC(CCC)C(=O)OCC1(CO)C/C(=C\c2ccncc2)C(=O)O1` (centres undefined) showed a logP of 2.9.

In the case of `CN(C)c1ccc(C(=O)OCC2(CO)C/C(=C/c3ccncc3)C(=O)O2)cc1` (centres undefined), the logP is 2.07.

As to `CN(C)c1ccc(C(=O)OCC2(CO)C/C(=C/c3ccc4ccccc4n3)C(=O)O2)cc1` (centres undefined), the logP was determined as 3.22.

Turning to `CN(C)c1ccc(C(=O)OCC2(CO)C/C(=C/c3cccnc3)C(=O)O2)cc1` (centres undefined), the logP is 2.07.

Turning to `CCCC(CCC)C(=O)OCC1(CO)C/C(=C\c2ccccn2)C(=O)O1` (centres undefined), the logP amounted to 2.9.

In the case of `COc1ccc(C(=O)OCC2(CO)C/C(=C/c3ccc4ccccc4n3)C(=O)O2)cc1` (centres undefined), the logP turned out to be 3.16.

Turning to `CN(C)c1ccc(C(=O)OCC2(CO)C/C(=C\c3ccccn3)C(=O)O2)cc1` (centres undefined), the logP came to 2.07.

Take `CN(C)c1ccc(C(=O)OCC2(CO)C/C(=C\c3cn(C)c4ccccc34)C(=O)O2)cc1` (centres undefined): the logP worked out at 3.22.

`CN(C)c1ccc(C(=O)OCC2(CO)C/C(=C\c3cccnc3)C(=O)O2)cc1` (centres undefined) came in with a logP of 2.07.

As for `CN(C)c1ccc(C(=O)OCC2(CO)C/C(=C\c3ccc4ccccc4n3)C(=O)O2)cc1` (centres undefined), the logP was determined as 3.22.

Compound `CCCC(CCC)C(=O)OCC1(CO)C/C(=C/c2cnc3ccccc3c2)C(=O)O1` (centres undefined) displayed a logP of 4.06.

Test system in another data set: not listed separately
Nature of the data set: Ratio of Ki for human recombinant PKCalpha to RasGRP3.
Conditions: not given
In short, it runs like this: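 Ki values for PKC alpha and RasGRP3 each come from [20-3H]PDBu displacement from the recombinant protein in the presence of phosphatidylserine, with IC50 fitted to the theoretical competition curve and converted to Ki. The ratio is Ki(PKC alpha)/Ki(RasGRP3).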
`CCCC(CCC)C(=O)OCC1(CO)C/C(=C\c2cccnc2)C(=O)O1` (centres undefined): the Ratio Ki came out at 47.

For `COc1ccc(C(=O)OCC2(CO)C/C(=C\c3cn(C)c4ccccc34)C(=O)O2)cc1` (centres undefined), the Ratio Ki turned out to be 64.

On to `CCCC(CCC)C(=O)OCC1(CO)C/C(=C\c2ccc3ccccc3n2)C(=O)O1` (centres undefined), for which the Ratio Ki is 31.

For the compound `COc1ccc(C(=O)OCC2(CO)C/C(=C/c3ccccn3)C(=O)O2)cc1` (centres undefined), the Ratio Ki is 11.

With `CN(C)c1ccc(C(=O)OCC2(CO)C/C(=C\c3ccc([N+](=O)[O-])cc3)C(=O)O2)cc1` (centres undefined), the Ratio Ki stood at 90.

As to `CCCC(CCC)C(=O)OCC1(CO)C/C(=C/c2ccccn2)C(=O)O1` (centres undefined), the Ratio Ki is 16.

Turning to `CCCC(CCC)C(=O)OCC1(CO)C/C(=C\c2ccncc2)C(=O)O1` (centres undefined), the Ratio Ki stood at 45.

For the compound `CN(C)c1ccc(C(=O)OCC2(CO)C/C(=C/c3ccncc3)C(=O)O2)cc1` (centres undefined), the Ratio Ki was 14.

Turning to `CN(C)c1ccc(C(=O)OCC2(CO)C/C(=C/c3ccc4ccccc4n3)C(=O)O2)cc1` (centres undefined), the Ratio Ki was 8.

Turning to `CN(C)c1ccc(C(=O)OCC2(CO)C/C(=C/c3cccnc3)C(=O)O2)cc1` (centres undefined), the Ratio Ki is 20.

Consider `CCCC(CCC)C(=O)OCC1(CO)C/C(=C\c2ccccn2)C(=O)O1` (centres undefined), for which the Ratio Ki amounted to 119.

Turning to `COc1ccc(C(=O)OCC2(CO)C/C(=C\c3ccc([N+](=O)[O-])cc3)C(=O)O2)cc1` (centres undefined), the Ratio Ki amounted to 20.

Take `COc1ccc(C(=O)OCC2(CO)C/C(=C/c3ccc4ccccc4n3)C(=O)O2)cc1` (centres undefined): the Ratio Ki was 2.

For `CN(C)c1ccc(C(=O)OCC2(CO)C/C(=C\c3ccccn3)C(=O)O2)cc1` (centres undefined), the Ratio Ki was found to be 43.

As to `CN(C)c1ccc(C(=O)OCC2(CO)C/C(=C\c3cn(C)c4ccccc34)C(=O)O2)cc1` (centres undefined), the Ratio Ki was 47.

Turning to `CN(C)c1ccc(C(=O)OCC2(CO)C/C(=C\c3cccnc3)C(=O)O2)cc1` (centres undefined), the Ratio Ki amounted to 13.

Take `CN(C)c1ccc(C(=O)OCC2(CO)C/C(=C\c3ccc4ccccc4n3)C(=O)O2)cc1` (centres undefined): the Ratio Ki turned out to be 14.

In the case of `CCCC(CCC)C(=O)OCC1(CO)C/C(=C/c2cnc3ccccc3c2)C(=O)O1` (centres undefined), the Ratio Ki was 5.

The target in a further data set is T1, Ras guanyl-releasing protein 3 (Homo sapiens, UniProt Q8IV61).
T1 sequence (Q8IV61 whole entry): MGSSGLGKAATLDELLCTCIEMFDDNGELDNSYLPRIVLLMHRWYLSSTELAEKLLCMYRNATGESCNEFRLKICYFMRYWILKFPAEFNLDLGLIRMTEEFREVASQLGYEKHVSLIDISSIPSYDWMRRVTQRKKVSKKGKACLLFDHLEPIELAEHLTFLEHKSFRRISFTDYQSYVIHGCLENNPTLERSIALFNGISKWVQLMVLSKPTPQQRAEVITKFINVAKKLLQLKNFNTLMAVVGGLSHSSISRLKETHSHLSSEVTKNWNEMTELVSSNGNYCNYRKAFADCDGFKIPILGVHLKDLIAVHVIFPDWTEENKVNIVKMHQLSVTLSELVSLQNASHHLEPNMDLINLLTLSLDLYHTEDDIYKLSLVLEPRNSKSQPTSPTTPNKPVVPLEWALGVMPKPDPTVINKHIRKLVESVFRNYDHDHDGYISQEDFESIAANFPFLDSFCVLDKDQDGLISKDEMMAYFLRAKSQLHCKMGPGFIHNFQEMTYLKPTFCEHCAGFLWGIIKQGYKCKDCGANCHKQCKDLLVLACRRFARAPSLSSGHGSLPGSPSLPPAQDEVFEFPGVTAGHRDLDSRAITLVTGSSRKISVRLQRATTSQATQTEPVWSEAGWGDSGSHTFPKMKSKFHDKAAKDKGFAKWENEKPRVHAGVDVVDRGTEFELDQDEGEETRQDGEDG
The data set is described as follows: Displacement of [3H]PDBu from RasGRP3 expressed in cells. Type of data set: cell-based.
Conditions: not given
In short, it runs like this: as §1
(In general: In a radioligand displacement assay an active substance lowers the binding of a labelled ligand.)
For `CCCC(CCC)C(=O)OCC1(CO)C/C(=C\c2cccnc2)C(=O)O1` (centres undefined), the pKi was 8.80.

For the compound `COc1ccc(C(=O)OCC2(CO)C/C(=C\c3cn(C)c4ccccc34)C(=O)O2)cc1` (centres undefined), the pKi was 8.48.

`CCCC(CCC)C(=O)OCC1(CO)C/C(=C\c2ccc3ccccc3n2)C(=O)O1` (centres undefined) gave a pKi of 8.77.

`COc1ccc(C(=O)OCC2(CO)C/C(=C/c3ccccn3)C(=O)O2)cc1` (centres undefined): the pKi was 5.61.

`CCCC(CCC)C(=O)OCC1(CO)C/C(=C/c2ccccn2)C(=O)O1` (centres undefined) had a pKi of 7.08.

`CCCC(CCC)C(=O)OCC1(CO)C/C(=C\c2ccncc2)C(=O)O1` (centres undefined) gave a pKi of 7.86.

Compound `CN(C)c1ccc(C(=O)OCC2(CO)C/C(=C/c3ccncc3)C(=O)O2)cc1` (centres undefined) showed a pKi of 5.63.

Regarding `CN(C)c1ccc(C(=O)OCC2(CO)C/C(=C/c3ccc4ccccc4n3)C(=O)O2)cc1` (centres undefined), the pKi was 5.69.

`CN(C)c1ccc(C(=O)OCC2(CO)C/C(=C/c3cccnc3)C(=O)O2)cc1` (centres undefined) had a pKi of 5.71.

`CCCC(CCC)C(=O)OCC1(CO)C/C(=C\c2ccccn2)C(=O)O1` (centres undefined) showed a pKi of 9.14.

`COc1ccc(C(=O)OCC2(CO)C/C(=C\c3ccc([N+](=O)[O-])cc3)C(=O)O2)cc1` (centres undefined): the pKi is 8.17.

`COc1ccc(C(=O)OCC2(CO)C/C(=C/c3ccc4ccccc4n3)C(=O)O2)cc1` (centres undefined): the pKi was 5.86.

In the case of `CN(C)c1ccc(C(=O)OCC2(CO)C/C(=C\c3ccccn3)C(=O)O2)cc1` (centres undefined), the pKi is 7.62.

Compound `CN(C)c1ccc(C(=O)OCC2(CO)C/C(=C\c3cn(C)c4ccccc34)C(=O)O2)cc1` (centres undefined) showed a pKi of 8.43.

Take `CN(C)c1ccc(C(=O)OCC2(CO)C/C(=C\c3cccnc3)C(=O)O2)cc1` (centres undefined): the pKi is 7.23.

`CN(C)c1ccc(C(=O)OCC2(CO)C/C(=C\c3ccc4ccccc4n3)C(=O)O2)cc1` (centres undefined) showed a pKi of 7.96.

On to `CCCC(CCC)C(=O)OCC1(CO)C/C(=C/c2cnc3ccccc3c2)C(=O)O1` (centres undefined), for which the pKi was 7.49.
